# Experimental data published in ChEMBL document CHEMBL1152519, “Synthesis, structural activity-relationships, and biological evaluation of novel amide-based allosteric binding site antagonists in NR1A/NR2B N-methyl-D-aspartate receptors” (Bioorg Med Chem, 2009).
# Calls of active or inactive are those of the source. The rule behind the calls is not given here.
# How the values were obtained:
# MDCK [1] = test: Apparent permeability from basolateral to apical side of MDR1-expressing MDCK cells at 5 uM after 2 hrs by LC-MS/MS analysis; type: ADME, cell-based, Canis lupus familiaris; details: dog
# Procedure, shortened: (§1)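 MDR1-MDCK monolayers grown 7–11 days on Transwells. Compound at 5 μM in HBSS pH 7.4 (final DMSO ≤1%) added apically (A–B) or basally (B–A). Incubated 2 h at 37 °C; both compartments quantified by LC–MS/MS against a >4-point calibration. Papp given in ×10−6 cm/s; efflux ratio = B–A/A–B. Duplicates.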
# [2] = molecular target: T1, Glutamate NMDA receptor; Grin1/Grin2b (Rattus norvegicus) (UniProt P35439+Q00960); test: Antagonist activity at rat recombinant NR1/NR2B receptor expressed in Xenopus laevis oocytes assessed as inhibition of glutamate/glycine-induced current at 3 uM by two electrode voltage clamp method; type: functional, cell-based; details: Oocyte
# Procedure, shortened: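 Oocytes (stage V–VI, Xenopus laevis) injected with NR1 and NR2 cRNA, held 1–7 d at 15 °C. TEVC at −40 mV, 23 °C, in 90 NaCl/1 KCl/10 HEPES/0.5 BaCl2 (mM) plus 10 μM EDTA. Current to 50 μM glutamate plus 30 μM glycine with 3 μM compound, given as percent of control; 4–10 oocytes.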
# hERG (KCNH2) = hERG (KCNH2) (Homo sapiens, UniProt Q12809); test: Displacement of [3H]astemizole from human recombinant ERG expressed in HEK293 cells at 10 uM; type: cell-based; details: HEK293 cells expressing human recombinant ERG, probe [3H]astemizole, read-out: Activity
# MDCK [3] = test: Apparent permeability from apical to basolateral side of MDR1-expressing MDCK cells at 5 uM after 2 hrs by LC-MS/MS analysis; type: ADME, cell-based, Canis lupus familiaris; details: dog; procedure, shortened: as §1
# [4] = molecular target: Glutamate receptor ionotropic, kainate 2 (Rattus norvegicus) (UniProt P42260); test: Antagonist activity at rat recombinant GluR6 expressed in Xenopus laevis oocytes assessed as inhibition of concanavalin A/glutamate-induced current at 3 uM by two electrode voltage clamp method relative to control; type: functional, cell-based; details: Oocyte
# Procedure, shortened: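 Oocytes expressing homomeric GluR6 (5–10 ng cRNA) pretreated 5 min with 10 μM concanavalin-A. Currents evoked by 100 μM glutamate at −40 mV, with or without 3 μM compound, and given as percent of control. Mean ± SEM of 4–10 oocytes; paired t-test.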
# Oocyte = test: Antagonist activity at rat NR1/NR2B receptor deltaATD mutant expressed in Xenopus laevis oocytes assessed as inhibition of glutamate/glycine-induced current at 0.01 to 100 uM by two electrode voltage clamp method; type: functional, cell-based
# Procedure, shortened: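 Oocytes express NR1/NR2B amino-terminal-domain mutants (mouse D101A point mutant; rat ATD deletion). Concentration–effect curves were recorded by two-electrode voltage clamp at −40 mV and 23 °C, with 50 μM glutamate plus 30 μM glycine. Each step is compound plus agonists, expressed relative to agonists alone.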
# [5] = molecular target: Glutamate NMDA receptor; Grin1/Grin2a (Rattus norvegicus) (UniProt P35439+Q00959); test: Antagonist activity at rat recombinant NR1/NR2A receptor expressed in Xenopus laevis oocytes assessed as inhibition of glutamate/glycine-induced current at 3 uM by two electrode voltage clamp method relative to control; type: functional, cell-based; details: Oocyte
# Procedure, shortened: (§2)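 Xenopus oocytes injected with NR1-1a (3–5 ng) plus NR2A, 2B, 2C or 2D cRNA (7–10 ng), kept at 15 °C. Voltage clamp at −40 mV. Responses to 50 μM glutamate + 30 μM glycine with 3 μM compound, as % of response without compound. NR2A oocytes pre-loaded with 50 μM BAPTA-AM. Mean ± SEM, 4–10 oocytes; paired t-test.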
# Rattus norvegicus [6] = species: Rattus norvegicus; test: Inhibition of voltage-gated potassium channel in Sprague-Dawley rat cortical neuron at 3 uM by whole cell patch clamp technique
# [7] = molecular target: T2, Glutamate NMDA receptor; GRIN1/GRIN2B (Homo sapiens, UniProt Q05586+Q13224); test: Antagonist activity at human recombinant NR1/NR2B receptor expressed in frog oocytes assessed as inhibition of glutamate/glycine-induced current by two electrode voltage clamp method; type: functional, cell-based, Oocyte
# Procedure, shortened: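 Human NR1/NR2B cRNA injected into Xenopus oocytes. Two-electrode voltage clamp at −40 mV, 23 °C, 2–7 d after injection. Glutamate/glycine (50–100 μM/30 μM) applied, then with 5–8 compound concentrations. Bath contains 10 μM EDTA; leak-corrected.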
# [8] = molecular target: Ionotropic glutamate receptor NMDA 1/2D (Rattus norvegicus, UniProt P35439+Q62645); test: Antagonist activity at rat recombinant NR1/NR2D receptor expressed in Xenopus laevis oocytes assessed as inhibition of glutamate/glycine-induced current by two electrode voltage clamp method; type: functional, cell-based, Oocyte
# Procedure, shortened: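 Xenopus oocytes expressing NR1/NR2 (wild type or amino terminal domain deletion mutant) recorded by TEVC at −40 mV, room temperature, pH 7.4–7.6, with EDTA 10 μM. Maximal glutamate/glycine applied alone, then with 5–8 successive compound concentrations. Leak-corrected; responses under 50 nA excluded. IC50 from fitted composite curve. NR1/NR2A oocytes were pre-incubated in 50 μM BAPTA-AM.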
# [9] = molecular target: Glutamate receptor 1 (Rattus norvegicus) (UniProt P19490); test: Antagonist activity at rat recombinant GluR1 expressed in Xenopus laevis oocytes assessed as inhibition of glutamate-induced current at 3 uM by two electrode voltage clamp method relative to control; type: functional, cell-based; details: Oocyte
# Procedure, shortened: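 GluR1 homomers expressed from 5–10 ng cRNA in Xenopus oocytes. Clamped at −40 mV. Currents evoked by 100 μM glutamate with 3 μM compound, expressed as % of control without compound. Mean ± SEM, 4–10 oocytes; paired t-test.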
# [10] = molecular target: T1, Glutamate NMDA receptor; Grin1/Grin2b (Rattus norvegicus); test: Antagonist activity at rat recombinant NR1/NR2B receptor expressed in Xenopus laevis oocytes assessed as inhibition of glutamate/glycine-induced current at 3 uM by two electrode voltage clamp method relative to control; type: functional, cell-based; details: Oocyte; procedure, shortened: as §2
# [11] = molecular target: T2, Glutamate NMDA receptor; GRIN1/GRIN2B; test: Antagonist activity at human recombinant NR1/NR2B receptor expressed in frog oocytes assessed as inhibition of glutamate/glycine-induced current at 3 uM by two electrode voltage clamp method; type: functional, cell-based; details: Oocyte
# [12] = molecular target: T1, Glutamate NMDA receptor; Grin1/Grin2b (Rattus norvegicus); test: Antagonist activity at rat recombinant NR1/NR2B receptor expressed in Xenopus laevis oocytes assessed as noncompetitive inhibition of glutamate/glycine-induced current at 0.054 uM by two electrode voltage clamp method; type: functional, cell-based; details: Oocyte
# Procedure, shortened: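 TEVC on rat NR1/NR2B oocytes at −40 mV. Inhibition by 0.054 μM compound measured while glutamate or glycine was raised 10-fold above the control 50 μM glutamate/30 μM glycine. Response given as percent of control; n = 4.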
# [13] = molecular target: Glutamate NMDA receptor; Grin1/Grin2c (Rattus norvegicus) (UniProt P35439+Q00961); test: Antagonist activity at rat recombinant NR1/NR2C receptor expressed in Xenopus laevis oocytes assessed as inhibition of glutamate/glycine-induced current at 3 uM by two electrode voltage clamp method relative to control; type: functional, cell-based; details: Oocyte; procedure, shortened: as §2
# Rattus norvegicus [14] = species: Rattus norvegicus; test: Inhibition of voltage-gated sodium channel in Sprague-Dawley rat cortical neuron at 3 uM by whole cell patch clamp technique
# Sequence of Ionotropic glutamate receptor NMDA 1/2D (Q62645 whole entry, other chains not shown, the tested form may be a part): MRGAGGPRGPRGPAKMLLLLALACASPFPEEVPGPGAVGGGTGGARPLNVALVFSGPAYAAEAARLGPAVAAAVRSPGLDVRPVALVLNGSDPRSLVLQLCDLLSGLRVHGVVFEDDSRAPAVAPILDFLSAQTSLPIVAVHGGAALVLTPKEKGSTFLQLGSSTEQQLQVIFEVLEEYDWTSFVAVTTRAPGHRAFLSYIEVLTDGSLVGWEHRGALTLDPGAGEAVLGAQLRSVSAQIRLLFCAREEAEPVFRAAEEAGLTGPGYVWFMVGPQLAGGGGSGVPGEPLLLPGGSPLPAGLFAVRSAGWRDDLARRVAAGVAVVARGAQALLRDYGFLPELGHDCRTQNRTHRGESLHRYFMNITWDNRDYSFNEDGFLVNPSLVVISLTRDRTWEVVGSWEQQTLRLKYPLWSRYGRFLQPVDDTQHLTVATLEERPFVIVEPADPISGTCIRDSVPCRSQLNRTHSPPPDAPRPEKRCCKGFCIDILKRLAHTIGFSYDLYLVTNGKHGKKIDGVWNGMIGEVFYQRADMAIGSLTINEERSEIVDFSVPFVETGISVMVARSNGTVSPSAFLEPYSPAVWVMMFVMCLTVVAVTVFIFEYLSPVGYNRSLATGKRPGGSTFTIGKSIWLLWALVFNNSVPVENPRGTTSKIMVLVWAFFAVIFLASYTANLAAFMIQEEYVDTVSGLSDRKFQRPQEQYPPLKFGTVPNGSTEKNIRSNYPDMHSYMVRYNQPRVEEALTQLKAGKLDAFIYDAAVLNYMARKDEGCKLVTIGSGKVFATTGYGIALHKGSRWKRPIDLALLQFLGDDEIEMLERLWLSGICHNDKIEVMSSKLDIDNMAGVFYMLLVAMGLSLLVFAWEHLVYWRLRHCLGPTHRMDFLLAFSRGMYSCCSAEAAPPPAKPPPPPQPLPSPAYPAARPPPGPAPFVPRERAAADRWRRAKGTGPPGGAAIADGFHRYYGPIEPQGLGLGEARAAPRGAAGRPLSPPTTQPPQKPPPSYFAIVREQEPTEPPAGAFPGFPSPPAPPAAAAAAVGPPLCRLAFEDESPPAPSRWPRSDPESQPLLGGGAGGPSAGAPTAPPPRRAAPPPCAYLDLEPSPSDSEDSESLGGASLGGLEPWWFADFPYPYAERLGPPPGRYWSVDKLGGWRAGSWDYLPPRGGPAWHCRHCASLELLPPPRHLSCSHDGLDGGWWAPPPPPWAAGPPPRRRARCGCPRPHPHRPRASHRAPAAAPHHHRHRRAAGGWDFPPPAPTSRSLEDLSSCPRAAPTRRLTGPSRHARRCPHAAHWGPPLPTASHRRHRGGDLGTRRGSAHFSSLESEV
# Sequence of Glutamate receptor 1 (Rattus norvegicus) (P19490 whole entry): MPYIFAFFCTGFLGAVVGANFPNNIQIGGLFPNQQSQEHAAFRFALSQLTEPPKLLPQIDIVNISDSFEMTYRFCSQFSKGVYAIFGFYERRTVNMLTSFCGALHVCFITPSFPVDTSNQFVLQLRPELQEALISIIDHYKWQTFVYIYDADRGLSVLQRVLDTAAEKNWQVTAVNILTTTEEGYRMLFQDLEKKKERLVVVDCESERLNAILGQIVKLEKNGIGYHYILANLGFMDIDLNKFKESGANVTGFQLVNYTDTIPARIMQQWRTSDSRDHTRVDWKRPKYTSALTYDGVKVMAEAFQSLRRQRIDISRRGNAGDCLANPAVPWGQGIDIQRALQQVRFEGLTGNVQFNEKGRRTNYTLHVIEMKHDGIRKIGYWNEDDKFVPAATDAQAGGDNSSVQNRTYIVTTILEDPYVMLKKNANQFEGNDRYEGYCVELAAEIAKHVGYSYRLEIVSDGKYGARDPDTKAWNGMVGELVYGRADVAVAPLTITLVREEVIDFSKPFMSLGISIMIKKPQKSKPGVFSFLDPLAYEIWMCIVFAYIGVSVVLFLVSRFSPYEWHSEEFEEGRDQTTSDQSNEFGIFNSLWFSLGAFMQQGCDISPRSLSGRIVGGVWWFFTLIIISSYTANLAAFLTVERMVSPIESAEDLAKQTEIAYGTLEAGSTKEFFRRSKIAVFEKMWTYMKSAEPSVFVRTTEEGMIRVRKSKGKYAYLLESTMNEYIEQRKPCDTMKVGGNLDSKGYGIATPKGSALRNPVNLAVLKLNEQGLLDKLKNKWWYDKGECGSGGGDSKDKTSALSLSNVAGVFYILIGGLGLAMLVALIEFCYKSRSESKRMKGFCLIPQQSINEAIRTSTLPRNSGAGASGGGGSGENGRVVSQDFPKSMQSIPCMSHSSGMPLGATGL
# Sequence of Glutamate receptor ionotropic, kainate 2 (Rattus norvegicus) (P42260 whole entry): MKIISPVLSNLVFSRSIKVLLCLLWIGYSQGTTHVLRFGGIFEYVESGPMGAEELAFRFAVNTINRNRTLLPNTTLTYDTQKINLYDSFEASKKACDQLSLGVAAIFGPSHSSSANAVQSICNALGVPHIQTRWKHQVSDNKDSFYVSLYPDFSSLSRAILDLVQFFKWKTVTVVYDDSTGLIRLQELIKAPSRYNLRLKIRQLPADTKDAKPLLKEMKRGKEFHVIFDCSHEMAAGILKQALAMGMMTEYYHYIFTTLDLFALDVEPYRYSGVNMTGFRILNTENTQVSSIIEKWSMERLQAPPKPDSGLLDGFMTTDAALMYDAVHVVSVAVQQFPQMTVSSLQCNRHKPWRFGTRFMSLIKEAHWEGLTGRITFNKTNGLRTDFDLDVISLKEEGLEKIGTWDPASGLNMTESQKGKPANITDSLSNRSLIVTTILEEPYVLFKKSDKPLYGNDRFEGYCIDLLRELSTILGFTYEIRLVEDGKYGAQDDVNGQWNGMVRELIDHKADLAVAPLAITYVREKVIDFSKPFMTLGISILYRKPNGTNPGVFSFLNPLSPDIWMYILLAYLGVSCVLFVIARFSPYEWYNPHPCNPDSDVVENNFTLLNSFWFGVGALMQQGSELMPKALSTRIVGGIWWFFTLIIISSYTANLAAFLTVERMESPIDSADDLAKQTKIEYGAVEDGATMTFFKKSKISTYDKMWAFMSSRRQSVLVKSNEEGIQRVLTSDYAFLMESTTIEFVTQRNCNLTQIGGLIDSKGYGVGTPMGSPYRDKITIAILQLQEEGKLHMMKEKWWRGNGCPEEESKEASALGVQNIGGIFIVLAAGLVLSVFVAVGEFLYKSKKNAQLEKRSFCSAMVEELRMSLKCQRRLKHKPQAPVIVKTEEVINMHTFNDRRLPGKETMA
# Sequence of hERG (KCNH2) (Q12809 whole entry): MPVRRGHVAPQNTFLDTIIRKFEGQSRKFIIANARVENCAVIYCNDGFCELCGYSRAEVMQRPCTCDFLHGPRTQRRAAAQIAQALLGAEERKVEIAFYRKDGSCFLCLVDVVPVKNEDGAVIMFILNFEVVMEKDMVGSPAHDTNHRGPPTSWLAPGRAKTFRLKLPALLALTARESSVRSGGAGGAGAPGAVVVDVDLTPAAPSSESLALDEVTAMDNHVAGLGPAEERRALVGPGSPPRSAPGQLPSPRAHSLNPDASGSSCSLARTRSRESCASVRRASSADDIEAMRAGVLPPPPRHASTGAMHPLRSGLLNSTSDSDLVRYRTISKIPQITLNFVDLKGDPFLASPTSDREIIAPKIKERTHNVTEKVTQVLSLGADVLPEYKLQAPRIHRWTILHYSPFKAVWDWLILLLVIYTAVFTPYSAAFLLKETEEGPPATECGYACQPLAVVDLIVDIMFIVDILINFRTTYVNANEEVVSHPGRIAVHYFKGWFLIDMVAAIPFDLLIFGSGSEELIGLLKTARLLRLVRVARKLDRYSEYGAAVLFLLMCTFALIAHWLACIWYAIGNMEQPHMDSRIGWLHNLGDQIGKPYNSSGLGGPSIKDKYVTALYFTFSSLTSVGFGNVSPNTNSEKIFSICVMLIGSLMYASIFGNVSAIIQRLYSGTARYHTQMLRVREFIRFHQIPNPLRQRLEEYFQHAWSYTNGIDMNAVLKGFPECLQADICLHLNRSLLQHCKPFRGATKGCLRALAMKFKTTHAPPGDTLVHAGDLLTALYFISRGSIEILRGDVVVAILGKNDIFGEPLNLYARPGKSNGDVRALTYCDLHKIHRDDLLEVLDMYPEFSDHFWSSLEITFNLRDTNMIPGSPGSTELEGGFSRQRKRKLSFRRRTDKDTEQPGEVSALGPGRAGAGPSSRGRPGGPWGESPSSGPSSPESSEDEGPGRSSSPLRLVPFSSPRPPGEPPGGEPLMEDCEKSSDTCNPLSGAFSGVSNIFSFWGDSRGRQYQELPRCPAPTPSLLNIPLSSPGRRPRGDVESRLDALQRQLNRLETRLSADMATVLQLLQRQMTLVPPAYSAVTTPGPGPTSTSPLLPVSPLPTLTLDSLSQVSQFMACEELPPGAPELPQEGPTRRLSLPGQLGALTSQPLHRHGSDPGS
structure (smiles),measurement,setting,value
CS(=O)(=O)Nc1ccc(OCC(=O)NCCNc2ccc(Cl)c(Cl)c2)cc1,Papp,MDCK [1],63.2 ×10⁻⁶ cm/s
same,inhibition,[2],88%
same,inhibition at 10 µM,hERG (KCNH2),43%
same,Papp,MDCK [3],1.8 ×10⁻⁶ cm/s
same,% response,[4],99%
same,inhibition,Oocyte,inactive
same,% response,[5],92%
same,inhibition,Rattus norvegicus [6],inactive
same,IC50,[7],0.054 µM
same,IC50,[8],107 µM
same,% response,[9],101%
same,% response,[10],16%
same,inhibition,[11],90%
same,inhibition,[12],Active
same,% response,[13],98%
same,inhibition,Rattus norvegicus [14],inactive
